The values below come from ChEMBL document CHEMBL1255281, “Effects on gram-negative and gram-positive bacteria mediated by 5-aminolevulinic Acid and 5-aminolevulinic acid derivatives” (2008).

Assay [1] concerns Escherichia coli. Nature of the assay: Induction of photoactive porphyrins in Escherichia coli K-12 at 10 mM exposed to irradiation at 120 J.cm2 light by HPLC. Type of assay: functional, organism-based. The procedure, abridged:
(§1)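 Cells were loaded 4 h at 37°C in the dark with substrate in PBS (pH 6.5), in parallel with the PDI samples. 10 ml of suspension was pelleted and taken up in ethanol/DMSO/acetic acid (80:20:1). Cells were broken by five 5-s sonication pulses at 0°C and centrifuged. The supernatant was run on HPLC with a gradient (acetate buffer/acetonitrile to methanol/acetonitrile) and fluorescence detection (ex 407, em 620 nm). Total porphyrins are given as pmol·10⁻⁶ CFU.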

Assay [2] deals with Escherichia coli. The assay can be described thus: Antibacterial activity against Escherichia coli K-12 assessed as reduction in microbial viability incubated at 10 mM followed by irradiation at 120 J.cm2 light. Type of assay: functional, organism-based. The procedure, abridged:
(§2)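 Log-phase cells (OD600 ~0.30) washed twice in PBS (0.1 N, pH 6.5), pelleted, resuspended in freshly made substrate in the same PBS and kept 4 h at 37°C in the dark with shaking. About 5 × 10⁷ bacteria in 2.5 ml were then exposed to white halogen light for 40 min (120 J·cm⁻²). CFU were counted by plating dilutions on Columbia agar. Survival = CFU/ml after PDI ÷ CFU/ml of initial sample; mean of n = 4 ± SD.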

Assay [3] has as its system Pseudomonas aeruginosa. Nature of the assay: Antibacterial activity against Pseudomonas aeruginosa assessed as microbial survival fraction incubated at 1 mM followed by irradiation at 120 J.cm2 light relative to untreated control. It counts as functional. The procedure, abridged: as §2
Assay [4] relates to Escherichia coli. Nature of the assay: Induction of photoactive porphyrins in Escherichia coli K-12 assessed as uroporphyrin level exposed to irradiation at 120 J.cm2 light by HPLC. Type of assay: functional, organism-based. An outline of the steps:
as §1

For assay [5], the system named is Escherichia coli. Nature of the assay: Antibacterial activity against Escherichia coli K-12 assessed as reduction in microbial viability incubated at 40 mM for 4 hrs under dark condition. Type of assay: functional, organism-based. An outline of the steps: (§3)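 Dark toxicity. Washed log-phase cells (OD600 ~0.30, PBS 0.1 N pH 6.5) were held 4 h at 37°C in the dark with shaking in substrate dissolved in the same PBS and were not illuminated. CFU were counted on Columbia agar. Survival = CFU/ml of nonilluminated sample ÷ CFU/ml of initial sample; mean of n = 4 ± SD.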

For assay [6], the system named is Staphylococcus aureus. The assay can be described thus: Antibacterial activity against methicillin resistant Staphylococcus aureus assessed as microbial survival fraction incubated at 10 mM followed by irradiation at 120 J.cm2 light relative to untreated control. It counts as functional. An outline of the steps:
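MRSA grown 48 h on Columbia sheep-blood agar, then overnight in tryptone soy broth at 37°C, brought to OD600 ~0.30 and washed twice in PBS pH 6.5. Cells were held with substrate in PBS for 4 h in the dark at 37°C with shaking. About 5 × 10⁷ bacteria were exposed to halogen white light for 40 min (120 J·cm⁻²). CFU were counted on Columbia agar; survival = N_PDI/N₀; mean of n = 4 ± SD.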

The test system of assay [7] is Escherichia coli. The assay can be described thus: Induction of photoactive porphyrins in Escherichia coli K-12 assessed as porphyrin level per 10^-6 CFU microbial load incubated at 0.1 mM followed by irradiation at 120 J.cm2 light relative to untreated control. Type of assay: functional. An outline of the steps: as §1
The test system of assay [8] is Escherichia coli. Nature of the assay: Induction of photoactive porphyrins in Escherichia coli K-12 exposed to irradiation at 120 J.cm2 light by HPLC. Type of assay: functional, organism-based. The procedure, abridged:
as §1

Assay [9] deals with Escherichia coli. Nature of the assay: Antibacterial activity against Escherichia coli Ti05 assessed as microbial survival fraction incubated at 1 mM followed by irradiation at 120 J.cm2 light relative to untreated control. Type of assay: functional. An outline of the steps: as §2
For assay [10], the system named is Escherichia coli. Nature of the assay: Induction of photoactive porphyrins in Escherichia coli K-12 assessed as protoporphyrin level exposed to irradiation at 120 J.cm2 light by HPLC. Type of assay: functional, organism-based. An outline of the steps:
as §1

The test system of assay [11] is Escherichia coli. The assay can be described thus: Antibacterial activity against Escherichia coli K-12 assessed as reduction in microbial viability incubated at 40 mM followed by irradiation at 120 J.cm2 light. Type of assay: functional, organism-based. The procedure, abridged: as §2
Assay [12] deals with Pseudomonas aeruginosa. Nature of the assay: Induction of photoactive porphyrins in Pseudomonas aeruginosa assessed as porphyrin level per 10^-6 CFU microbial load incubated at 1 mM followed by irradiation at 120 J.cm2 light relative to untreated control. Type of assay: functional. An outline of the steps: as §1
Assay [13] concerns Escherichia coli. Nature of the assay: Induction of photoactive porphyrins in Escherichia coli Ti05 assessed as porphyrin level per 10^-6 CFU microbial load incubated at 1 mM followed by irradiation at 120 J.cm2 light relative to untreated control. It counts as functional. An outline of the steps: as §1
The subject of assay [14] is Escherichia coli. Nature of the assay: Antibacterial activity against Escherichia coli K-12 assessed as reduction in microbial viability incubated at <40 mM for 4 hrs under dark condition. Type of assay: functional, organism-based. An outline of the steps: as §3
The test system of assay [15] is Escherichia coli. The assay can be described thus: Antibacterial activity against Escherichia coli K-12 assessed as microbial survival fraction incubated at 0.1 mM followed by irradiation at 120 J.cm2 light relative to untreated control. Type of assay: functional. An outline of the steps:
as §2

Assay [16] deals with Escherichia coli. Nature of the assay: Antibacterial activity against Escherichia coli K-12 assessed as reduction in microbial viability incubated at 0.1 mM followed by irradiation at 120 J.cm2 light. It counts as functional, organism-based. An outline of the steps:
as §2

The subject of assay [17] is Staphylococcus aureus. The assay can be described thus: Induction of photoactive porphyrins in methicillin resistant Staphylococcus aureus assessed as porphyrin level per 10^-6 CFU microbial load incubated at 10 mM followed by irradiation at 120 J.cm2 light relative to untreated control. It counts as functional. The procedure, abridged: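 MRSA was washed in PBS pH 6.5 and held with substrate in PBS for 4 h in the dark at 37°C with shaking; a separate fraction was taken for porphyrin analysis. Pellets were extracted in ethanol/DMSO/acetic acid (80:20:1), sonicated 5 × 5 s at 0°C and centrifuged. Supernatant went to gradient HPLC with fluorescence detection (excitation 407, emission 620 nm). Total porphyrins are expressed as pmol·10⁻⁶ CFU.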

Assay [18] deals with Pseudomonas aeruginosa. The assay can be described thus: Antibacterial activity against Pseudomonas aeruginosa assessed as microbial survival fraction incubated at 10 mM followed by irradiation at 120 J.cm2 light relative to untreated control. Type of assay: functional. The procedure, abridged: as §2
The test system of assay [19] is Escherichia coli. The assay can be described thus: Antibacterial activity against Escherichia coli K-12 assessed as microbial survival fraction incubated at 10 mM followed by irradiation at 120 J.cm2 light relative to untreated control. Type of assay: functional. An outline of the steps: as §2
Assay [20] deals with Escherichia coli. The assay can be described thus: Induction of photoactive porphyrins in Escherichia coli K-12 assessed as porphyrin 6-CP level exposed to irradiation at 120 J.cm2 light by HPLC. Type of assay: functional, organism-based. An outline of the steps:
as §1

Assay [21] deals with Escherichia coli. Nature of the assay: Induction of photoactive porphyrins in Escherichia coli K-12 assessed as porphyrin 5-CP level exposed to irradiation at 120 J.cm2 light by HPLC. Type of assay: functional, organism-based. An outline of the steps:
as §1

In assay [22] the test system is Escherichia coli. The assay can be described thus: Antibacterial activity against Escherichia coli Ti05 assessed as microbial survival fraction incubated at 10 mM followed by irradiation at 120 J.cm2 light relative to untreated control. It counts as functional. The procedure, abridged:
as §2

In assay [23] the test system is Escherichia coli. The assay can be described thus: Induction of photoactive porphyrins in Escherichia coli K-12 assessed as porphyrin 7-CP level exposed to irradiation at 120 J.cm2 light by HPLC. It counts as functional, organism-based. The procedure, abridged:
as §1

Assay [24] relates to Escherichia coli. The assay can be described thus: Induction of photoactive porphyrins in Escherichia coli Ti05 assessed as porphyrin level per 10^-6 CFU microbial load incubated at 10 mM followed by irradiation at 120 J.cm2 light relative to untreated control. Type of assay: functional. An outline of the steps: as §1
For assay [25], the system named is Escherichia coli. The assay can be described thus: Induction of photoactive porphyrins in Escherichia coli K-12 assessed as porphyrin level per 10^-6 CFU microbial load incubated at 10 mM followed by irradiation at 120 J.cm2 light relative to untreated control. It counts as functional. An outline of the steps:
as §1

Assay [26] has as its system Escherichia coli. Nature of the assay: Antibacterial activity against Escherichia coli K-12 assessed as reduction in microbial viability incubated at 30 mM for 4 hrs under dark condition. It counts as functional, organism-based. An outline of the steps:
as §3

The subject of assay [27] is Pseudomonas aeruginosa. Nature of the assay: Induction of photoactive porphyrins in Pseudomonas aeruginosa assessed as porphyrin level per 10^-6 CFU microbial load incubated at 10 mM followed by irradiation at 120 J.cm2 light relative to untreated control.

Active and inactive are the calls of the source. No cut-off for these calls is given here.

Take `CCCCCCCCOC(=O)CCC(=O)CN`: in assay [1], the outcome was inactive. Also, the “growth inhibition (GI)” value in assay [2] is “inactive”.

For the compound `CCCCCCOC(=O)CCC(=O)CN`, the outcome in assay [1] was inactive. Also, the “growth inhibition (GI)” value in assay [2] is “inactive”.

On to `CCCCCOC(=O)CCC(=O)CN`, for which, in [1], the outcome was inactive. For the same compound, the “growth inhibition (GI)” value in assay [2] is “inactive”.

`CCCCOC(=O)CCC(=O)CN`: the outcome in assay [1] was Active. Further, the “growth inhibition (GI)” value in assay [2] is “Active”.

As to `NCC(=O)CCC(=O)O` [AMINOLEVULINIC ACID], the Ratio is listed as 0.0019 in assay [3], 5e-06 in assay [6], 5e-05 in [9] and 0.00048 in [15]. In addition, the outcome in assay [4], in assay [8] and in [10] was Active. Further, the “growth inhibition (GI)” value in assay [5], in [11] and in assay [16] was “Active” each time. Moreover, the Activity turned out to be 7.5 pmol in [7], 34.5 pmol in assay [12], 5.4 pmol in [13] and 6.6 pmol in assay [17]. Also, the “growth inhibition (GI)” value in [14] was “inactive”.

Take `COC(=O)CCC(=O)CN` [METHYL AMINOLEVULINATE]: the Ratio is on record as 0.012 in [18], 0.00078 in assay [6], 8.1e-06 in [19] and 2e-05 in [22]. Moreover, the result in assay [4], in assay [20], in assay [21] and in [23] was Active. Also, the Activity came out at 10.2 pmol in assay [24], 12.5 pmol in assay [25], 6 pmol in [27] and 2.5 pmol in [17]. Also, the “growth inhibition (GI)” value in assay [2] and in [26] was “Active” in each case.
